Where “and” joins values, the source holds several entries; their conditions need not be identical. Identical values can stand only once. Like-named read-outs stand apart in the source and are kept apart here.
Assays:
[1] = target: WT hERG1 channels (Homo sapiens, UniProt Q12809); assay type: cell-based; conditions: for fold increase in Itest (isochronal, 4 s): 10 µM ICA, stated for WT and WT4 together
In short: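 Oocytes were injected with 10 ng cRNA for single WT subunits and recorded 1–3 d later by two-electrode voltage clamp. Bath (mM): 98 NaCl, 2 KCl, 1 CaCl2, 1 MgCl2, 5 HEPES, pH 7.6. Test compound was diluted from a 20 mM DMSO stock just before use. Itest was taken at the end of 4-s steps (−70 to 50 mV); tails at −70 mV were Boltzmann-fitted for V0.5act and z. Mean ± SEM, n = oocytes.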

[2] = target: WT4 hERG1 channels (Homo sapiens, UniProt Q12809); assay type: cell-based; conditions: for fold increase in Itest (isochronal, 4 s): 10 µM ICA, stated for WT and WT4 together
In short: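 WT4 tetramers (50 ng cRNA, 4–8 d) were studied by two-electrode voltage clamp in pH 7.6 bath, 2 mM KCl. Tests used 4-s steps, −70 to 50 mV, with tails at −70 mV and Boltzmann fits (V0.5act). Inactivation: 40 mV prepulse, then 5 s at 30 to −140 mV. Concentration-response of Itest at 20 mV or of Itail-max was fitted logistically (EC50, nH). Some Itail-Vret runs used 20 mM KCl bath.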

[3] = target: FL1/WT3 hERG1 channels (F557L) (Homo sapiens, UniProt Q12809, F557L); assay: Two-electrode voltage clamp, concatenated tetramer FL1/WT3 in Xenopus oocytes; assay type: cell-based; conditions: 30 µM ICA
In short: (§1)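 F557L/WT concatenated tetramers were expressed from 50 ng cRNA and recorded 4–8 d later by two-electrode voltage clamp in pH 7.6 HEPES bath, with and without test compound. V0.5act and z came from Boltzmann fits of tails at −70 mV after 4-s steps. Inactivation: 1 s at 40 mV, then 5 s at 30 to −140 mV, with Itail/(Vret−Erev) fitted. Fold increase in Itest at 20 mV over 1–30 µM was fitted logistically (EC50, nH).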

[4] = target: WT3/FL1 hERG1 channels (F557L) (Homo sapiens, UniProt Q12809, F557L); assay: Two-electrode voltage clamp, concatenated tetramer WT3/FL1 in Xenopus oocytes; assay type: cell-based; conditions: 30 µM ICA, mean ± SEM
In short: as §1

[5] = target: FL1/WT1/FL1/WT1 hERG1 channels (F557L) (Homo sapiens, UniProt Q12809, F557L); assay type: cell-based; conditions: 30 µM ICA, mean ± SEM
In short: as §1

[6] = target: FL2/WT2 hERG1 channels (F557L) (Homo sapiens, UniProt Q12809, F557L); assay: Two-electrode voltage clamp, concatenated tetramer FL2/WT2 in Xenopus oocytes; assay type: cell-based; conditions: 30 µM ICA, mean ± SEM
In short: as §1

[7] = target: FL1/WT1/FL2 hERG1 channels (F557L) (Homo sapiens, UniProt Q12809, F557L); assay type: cell-based
In short: as §1

[8] = target: FL4 hERG1 channels (F557L) (Homo sapiens, UniProt Q12809, F557L); assay: Two-electrode voltage clamp, concatenated tetramer FL4 in Xenopus oocytes; assay type: cell-based; conditions: 30 µM ICA, mean ± SEM
In short: as §1

[9] = Limit of solubility in extracellular solution; assay type: physicochemical; conditions: extracellular solution pH 7.6, diluted from 20-mM DMSO stock
[10] = target: LE1/WT3 hERG1 channels (L646E) (Homo sapiens, UniProt Q12809, L646E); assay: Two-electrode voltage clamp, concatenated tetramer LE1/WT3 in Xenopus oocytes; assay type: cell-based
In short: (§2)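 Concatenated L646E/WT tetramers: 50 ng cRNA per oocyte, recorded 4–8 d later by two-electrode voltage clamp in pH 7.6 HEPES bath. Activation used 4-s steps, −70 to 50 mV, with Itail at −70 mV Boltzmann-fitted for V0.5act and z. Inactivation used 1 s at 40 mV, then 5 s at 30 to −140 mV; Itail/(Vret−Erev) was Boltzmann-fitted. Fold increase in Itail-max over 1–30 µM was fitted with a logistic equation (EC50, nH).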

[11] = target: WT3/LE1 hERG1 channels (L646E) (Homo sapiens, UniProt Q12809, L646E); assay: Two-electrode voltage clamp, concatenated tetramer WT3/LE1 in Xenopus oocytes; assay type: cell-based
In short: as §2

[12] = target: LE1/WT1/LE1/WT1 hERG1 channels (L646E) (Homo sapiens, UniProt Q12809, L646E); assay type: cell-based; conditions: 10 µM PD, mean ± SEM
In short: as §2

[13] = target: LE2/WT2 hERG1 channels (L646E) (Homo sapiens, UniProt Q12809, L646E); assay: Two-electrode voltage clamp, concatenated tetramer LE2/WT2 in Xenopus oocytes; assay type: cell-based; conditions: 10 µM PD, mean ± SEM
In short: as §2

[14] = target: LE1/WT1/LE2 hERG1 channels (L646E) (Homo sapiens, UniProt Q12809, L646E); assay type: cell-based; conditions: 10 µM PD, mean ± SEM
In short: as §2

[15] = target: LE4 hERG1 channels (L646E) (Homo sapiens, UniProt Q12809, L646E); assay: Two-electrode voltage clamp, concatenated tetramer LE4 in Xenopus oocytes; assay type: cell-based; conditions: 10 µM PD, mean ± SEM
In short: as §2

Structure (SMILES): O=C(Nc1ccc(Oc2ccccc2)cc1)c1cccc([N+](=O)[O-])c1 [ICA, 3-nitro-N-(4-phenoxyphenyl) benzamide]
- fold increase in Itest (isochronal, 4 s) ([1]; at 20 mV): 20 fold
- fold increase in Itest (isochronal, 4 s) ([1]; at −30 mV): 4 fold
- fold increase in Itest (isochronal, 4 s) ([2]; at 20 mV): 20 fold
- fold increase in Itest (isochronal, 4 s) ([2]; at −30 mV): 4 fold
- effect on Itail at potentials more negative than −100 mV ([2]; 30 µM ICA, WT4, bath solution containing 20 mM KCl): did not cause an increase in Itail
- V0.5inact (V0.5 for C-type inactivation) ([2]; 30 µM ICA, WT4, mean ± SEM): 57.8 ± 4.1 mV
- z for inactivation ([2]; 30 µM ICA, WT4, mean ± SEM): 1.17 ± 0.05
- nH (Hill coefficient) for increase in Itest at 20 mV ([2]; ICA, WT4): 1.7
- increase in current at Vt of 20 mV, WT4 channels compared with FL1/WT1/FL2 channels ([2]; ICA, ratio WT4 vs FL1/WT1/FL2): ~13 fold
- EC50 ([2]; read-out: EC50 for increase in Itest measured at 20 mV, ICA, WT4): 9.1 µM
- V0.5act (half-point of channel activation) ([3]; mean ± SEM): −34.5 ± 1.5 mV
- V0.5inact (V0.5 for C-type inactivation) ([3]; mean ± SEM): 28.5 ± 6.0 mV
- z (equivalent charge) for activation ([3]; mean ± SEM): 4.06 ± 0.39
- z for inactivation ([3]; mean ± SEM): 0.95 ± 0.13
- positive shift in V0.5inact ([3]; n = 4): 70 ± 3 mV
- V0.5act (half-point of channel activation) [4]: −36.7 ± 1.1 mV
- V0.5inact (V0.5 for C-type inactivation) [4]: 49.9 ± 4.0 mV
- z (equivalent charge) for activation [4]: 3.57 ± 0.39
- z for inactivation [4]: 1.21 ± 0.03
- V0.5act (half-point of channel activation) [5]: −29.6 ± 1.6 mV
- V0.5inact (V0.5 for C-type inactivation) [5]: −33.7 ± 16.0 mV
- z (equivalent charge) for activation [5]: 3.00 ± 0.25
- z for inactivation [5]: 0.56 ± 0.03
- V0.5act (half-point of channel activation) [6]: −37.1 ± 0.4 mV
- V0.5inact (V0.5 for C-type inactivation) [6]: −22.4 ± 9.3 mV
- z (equivalent charge) for activation [6]: 3.88 ± 0.48
- z for inactivation [6]: 0.46 ± 0.01
- V0.5act (half-point of channel activation) ([7]; 30 µM ICA, mean ± SEM): −19.5 ± 2.9 mV
- V0.5inact (V0.5 for C-type inactivation) ([7]; 30 µM ICA, mean ± SEM): −72.5 ± 7.7 mV
- z (equivalent charge) for activation ([7]; 30 µM ICA, mean ± SEM): 2.80 ± 0.22
- z for inactivation ([7]; 30 µM ICA, mean ± SEM): 0.61 ± 0.05
- shift in V0.5inact ([7]; 30 µM ICA, n = 4): 6.6 ± 1.6 mV
- nH (Hill coefficient) for increase in Itest at 20 mV ([7]; ICA): 2.0
- EC50 ([7]; read-out: EC50 for increase in Itest measured at 20 mV, ICA): 11.8 µM
- V0.5act (half-point of channel activation) [8]: −18.7 ± 1.0 mV
- V0.5inact (V0.5 for C-type inactivation) [8]: −98.8 ± 7.8 mV
- z (equivalent charge) for activation [8]: 3.60 ± 0.15
- z for inactivation [8]: 0.69 ± 0.04
- limit of solubility [9]: 0.03 mM

Structure (SMILES): O=C(O)c1ccccc1Nc1ccc(CCc2ccc(Cl)c(Cl)c2)cc1 [PD, 2-(4-[2-(3,4-dichloro-phenyl)-ethyl]-phenylamino)-benzoic acid]
- increase in Itest measured at the end of 4-s pulses ([1]; 10 µM PD, WT hERG1): about twofold
- V0.5act (half-point of channel activation) ([1]; 10 µM PD, WT hERG1, mean ± SEM): −29.2 ± 14 mV
- V0.5inact (V0.5 for C-type inactivation) ([1]; 10 µM PD, WT hERG1, mean ± SEM): −34.7 ± 4.2 mV
- z (equivalent charge) for activation ([1]; 10 µM PD, WT hERG1, mean ± SEM): 3.07 ± 0.34
- z for inactivation ([1]; 10 µM PD, WT hERG1, mean ± SEM): 1.19 ± 0.09
- increase in Itest measured at the end of 4-s pulses ([2]; 10 µM PD, WT4): about twofold
- increase in Itail ([2]; 10 µM PD, WT4, Vret −140 mV after 1-s pulse to 40 mV): 68%
- V0.5act (half-point of channel activation) ([2]; 10 µM PD, WT4, mean ± SEM): −26.7 ± 1.0 mV
- V0.5inact (V0.5 for C-type inactivation) ([2]; 10 µM PD, WT4, mean ± SEM): −39.4 ± 4.6 mV
- z (equivalent charge) for activation ([2]; 10 µM PD, WT4, mean ± SEM): 3.07 ± 0.30
- z for inactivation ([2]; 10 µM PD, WT4, mean ± SEM): 1.26 ± 0.17
- EC50 [10]: 4.6 µM
- V0.5act (half-point of channel activation) ([10]; 10 µM PD, LE1/WT3, mean ± SEM): −30.1 ± 1.6 mV
- V0.5inact (V0.5 for C-type inactivation) ([10]; 10 µM PD, LE1/WT3, mean ± SEM): −44.6 ± 2.7 mV
- z (equivalent charge) for activation ([10]; 10 µM PD, LE1/WT3, mean ± SEM): 4.20 ± 0.07
- z for activation (Figure 6 legend) ([10]; 10 µM PD, LE1/WT3, mean ± SEM): 4.2 ± 0.07
- z for inactivation ([10]; 10 µM PD, LE1/WT3, mean ± SEM): 1.24 ± 0.10
- nH (Hill coefficient) for fold increase in Itail-max ([10]; PD, LE1/WT3): 1.1
- EC50 [11]: 4.8 µM
- V0.5act (half-point of channel activation) ([11]; 10 µM PD, WT3/LE1, mean ± SEM): −27.1 ± 1.3 mV and −27.1 ± 1.29 mV
- V0.5inact (V0.5 for C-type inactivation) ([11]; 10 µM PD, WT3/LE1, mean ± SEM): −33.5 ± 3.7 mV
- z (equivalent charge) for activation ([11]; 10 µM PD, WT3/LE1, mean ± SEM): 3.44 ± 0.16
- z for activation (Figure 6 legend) ([11]; 10 µM PD, WT3/LE1, mean ± SEM): 3.44 ± 0.16
- z for inactivation ([11]; 10 µM PD, WT3/LE1, mean ± SEM): 1.44 ± 0.19
- nH (Hill coefficient) for fold increase in Itail-max ([11]; PD, WT3/LE1): 1.4
- V0.5act (half-point of channel activation) [12]: −32.7 ± 0.8 mV
- V0.5inact (V0.5 for C-type inactivation) [12]: −43.3 ± 3.4 mV
- z (equivalent charge) for activation [12]: 3.45 ± 0.19
- z for inactivation [12]: 1.22 ± 0.07
- V0.5act (half-point of channel activation) [13]: −31.3 ± 1.0 mV
- V0.5inact (V0.5 for C-type inactivation) [13]: −45.5 ± 2.8 mV
- z (equivalent charge) for activation [13]: 3.94 ± 0.12
- z for inactivation [13]: 1.19 ± 0.08
- V0.5act (half-point of channel activation) [14]: −30.3 ± 1.4 mV
- V0.5inact (V0.5 for C-type inactivation) [14]: −47.7 ± 4.0 mV
- z (equivalent charge) for activation [14]: 3.55 ± 0.15
- z for inactivation [14]: 1.31 ± 0.08
- V0.5act (half-point of channel activation) [15]: −32.6 ± 1.2 mV
- V0.5inact (V0.5 for C-type inactivation) [15]: −43.6 ± 2.2 mV
- z (equivalent charge) for activation [15]: 3.55 ± 0.25
- z for inactivation [15]: 1.52 ± 0.05

Source: publication PMC3971662 (The Journal of General Physiology, 2014)
